bCat nuc transl = alters nuclear translocation of beta-catenin in HeLa cells. immunofluorescence imaging. nuclear translocation activity, % at 5 µM. 190,000 compounds, 0.3% hits. AID 1665;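 active = nuclear translocation activity above 50% at 5 µM, with a well cell count of 50 or more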;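 note: per-cell ratio of nuclear to cytoplasmic median beta-catenin stain intensity; plate controls were DMSO negative control for no effect and GSK-3 inhibitor IX positive control for full effect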
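Test system: HeLa cells, endogenous beta-catenin; Compound: single 5 µM dose plus 0.02–20 µM confirmation series; Times: compound exposure 24 h at 37°C; Signal: fluorescence imaging of beta-catenin antibody stain plus DAPI; Read-out: % activation, nuclear-to-cytoplasmic median beta-catenin signal ratio per cell.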
APP 5UTR inh = APP translation inhibition. SH-SY5Y APP 5'UTR-luciferase reporter, luminescence. inhibition, % at 2 µM. 190,000 compounds, 0.82% hits. AID 1285;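 active = inhibition above a set limit, derived from the sample mean plus 3 SD, cut at about 45% in these data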
MT stabilizer = microtubule stabilization, imaging screen; HeLa tubulin immunostaining HCS, 24 h; share of cells brighter than vehicle mean+2SD; % tubulin-high responders, % at 10 µM; 200,000 compounds, 0.83% hits; AID 2205;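 active = plate Z-score above 3 for both tubulin-high and condensed-nucleus cell shares, with cell loss under 80%, at 10 µM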;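 note: anti alpha tubulin signal scored within the nucleus-defined area of each cell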
BaF3 tox = counter-screen for JAK2V617F inhibitors: parental Ba/F3 viability inhibitors | CellTiter-Glo ATP luminescence | inhibition, % at 5.6 µM | 220,000 compounds, 1.1% hits | AID 1486;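 active = inhibition above a per-campaign cutoff, the mean inhibition of all tested compounds plus 3 SD, cut at about 27% in these data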;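 note: 0% = DMSO wells and 100% = JAK Inhibitor I control wells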
Lmaj promast = reduces viability of Leishmania major promastigotes; resazurin fluorescence viability; inhibition, % at 10 µM; 200,000 compounds, 9% hits; in the data active = inhibition above about 50%;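 note: promastigotes grown with compound for 44 hours at 28 °C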
Ba/F3 V617F tox = loss of viability in JAK2V617F-driven Ba/F3 cells; Ba/F3 EpoR-JAK2V617F viability, ATP luminescence; 220,000 compounds, 1.1% hits; inhibition, % at 5.6 µM; AID 1446;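 active = inhibition above the campaign mean plus 3 SD over all tested compounds, cut at about 24% in these data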;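 note: cytokine-independent growth of Ba/F3 cells driven by EpoR plus mutant JAK2; 0% = DMSO-treated cells and 100% = JAK inhibitor I control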
An asterisk follows results filed as active; . = not tested or not shown. The list is not random: actives were taken first. Their share in the collection is about 9.6%.

SMILES | bCat nuc transl | APP 5UTR inh | MT stabilizer | BaF3 tox | Lmaj promast | Ba/F3 V617F tox
Cc1nn(-c2ccccc2)c(Cl)c1/C=N/NC(=O)c1cccc(S(=O)(=O)N2CCCC2)c1 | 0 | 8 | 2 | 1 | -8 | 0
O=C(NC1CC1)C1=C[C@H](C2CCCCC2)C[C@H](OCCCCO)O1 | -1 | . | . | . | . | .
COc1ccc(OC)c(C2C3=C(COC3=O)Nc3cc4c(cc32)OCO4)c1 (configuration not stated) | 111* | 95* | 10 | 91* | -13 | 96*
N=c1ccn2c(n1)OC1C(O)C(CO)OC12 (configuration not stated) | -1 | . | . | 80* | . | 75*
Cc1cc(C(=O)CSc2nncn2C)c(C)n1-c1ccccc1 | -2 | -122 | 4 | 2 | 3 | 2
O=C(Cn1cnc2ccccc21)NCc1ccccc1 | 0 | -27 | 2 | 2 | 4 | 0
CCn1c(SCC(=O)N/N=C/c2ccc(C)s2)nc2ccccc21 | 46 | 4 | 20* | 7 | 5 | -1
O=[N+]([O-])c1nn(-c2ccc3c(c2)OCCO3)n(O)c1=Nc1ccccc1 | 1 | 38 | 3 | 9 | 97* | 2
CCC(C)(C)n1nnnc1C(c1cc2ccc(OC)cc2[nH]c1=O)N1CCc2ccccc21 (configuration not stated) | -2 | -2 | 6 | 1 | 10 | -1
Cc1cccc(NC(=S)N2CCN(c3cc(C)ccc3C)CC2)c1 | 2 | 4 | 4 | 8 | 80* | 3
CCOC(=O)N1CCC(N2C(=O)c3ccccc3C2Nc2ccc(S(=O)(=O)N(CC)CC)cc2)CC1 (configuration not stated) | 0 | -20 | 2 | 3 | 13 | 2
CCN(CC)S(=O)(=O)c1ccc(OC)c(NC(=O)COc2ccc3c(C)cc(=O)oc3c2)c1 | 0 | 2 | 4 | 4 | 12 | 2
FC(F)(F)c1ccccc1NC(=S)N/N=C1\CC2CC=CC12 (configuration not stated) | . | 86* | 11 | 11 | -10 | 4
CCCCOc1ccc(C(O)(CC)CCN2CCOCC2)cc1 (configuration not stated) | 4 | -7 | 4 | 4 | 83* | -2
Cc1cc(C)c(OCCOCCN2CCNCC2)c(C)c1 | . | -12 | 3 | 5 | 15 | 1
O=Nc1c(O)[nH]c2ccc(F)cc12 | -1 | 5 | 11 | 10 | -4 | 7
CCc1nc2ccccc2n1CCC(C)C | -2 | -14 | 2 | -1 | 3 | -5
O=S(=O)(c1ccc(OCC(O)CNCc2ccco2)c(Cl)c1)N1CCOCC1 (configuration not stated) | -2 | -11 | 3 | 8 | -4 | 2
CC(C)OC(=O)Nc1ccc2c(c1)N(C(=O)CCN1CCOCC1)c1ccccc1CC2 | 0 | 7 | 3 | 1 | 4 | -4
CCSc1ccc2cc(OC)ccc2[n+]1CC | 0 | 36 | 5 | 88* | 84* | 82*
CCN(CC)CCNc1nc2cc(OC)c(OC)cc2c2nc(-c3ccccc3)nn12 | 0 | -13 | 2 | 7 | 100* | 1
O=C1NC(c2ccccc2)=C(c2ccc3ccccc3n2)C(c2ccccc2)N1 (configuration not stated) | -3 | 4 | 5 | 1 | 85* | 2
Nc1c(S(=O)(=O)c2cc(Cl)ccc2Cl)c2nc3ccccc3nc2n1CCN1CCOCC1 | -4 | 8 | 2 | 3 | 80* | 1
COc1ccc(OC)c(S(=O)(=O)N2CCC(C(=O)Nc3cccc(C(F)(F)F)c3)CC2)c1 | . | 2 | 2 | 2 | 91* | -1
CCOc1ccc(NC2OC(CO)C(O)C(O)C2O)c([N+](=O)[O-])c1 (configuration not stated) | -2 | 8 | 6 | -2 | -2 | 5
SMILES | bCat nuc transl | APP 5UTR inh | MT stabilizer | BaF3 tox | Lmaj promast | Ba/F3 V617F tox
CCOc1ccc(NC(=S)NN2C(C)CCCC2C)cc1 (configuration not stated) | -2 | 9 | 3 | 2 | 51* | 0
CC(C)(C)c1ccc(-c2noc(CCC(=O)NCc3ccco3)n2)cc1 | -2 | 68* | 4 | 26 | 9 | -3
COC(=O)C1=NN(c2ccc(C)cc2)C2(S1)SC(C(C)=O)=C(C)N2c1ccccc1 (configuration not stated) | -1 | -17 | 4 | 3 | 22 | -1
NC(=O)c1nsc(C(=O)N(c2ccccc2)C(C(=O)NCC2CCCO2)c2cccs2)c1N (configuration not stated) | -1 | -10 | 2 | 6 | 73* | 1
COc1ccc(CS(=O)(=O)c2nc(C)cc(C)c2S(C)(=O)=O)cc1 | 1 | 7 | 3 | -2 | 0 | -4
COc1ccc(NC(=S)N2CCCN(Cc3cc(C)ccc3C)C2)cc1 | -3 | -12 | 1 | 6 | 55* | 1
COc1ccc(S(=O)(=O)N2N=C(C)Oc3ccccc3C2=O)cc1 | 80* | 85* | 37* | 76* | -1 | 86*
COCc1cc(CN2CCCC(C(=O)c3cccc(C(F)(F)F)c3)C2)ccc1OC (configuration not stated) | -2 | -2 | 4 | 3 | 92* | 1
N=c1n(CCO)c2ccccc2n1Cc1ccc(Cl)cc1 | -2 | 8 | 3 | 5 | 9 | 5
CCOC(=O)N/N=C/c1c(C)nn(-c2cccc(C(F)(F)F)c2)c1Cl | 13 | 86* | 24* | 42* | 2 | 67*
Cc1cccc(NC(=O)C2(C)CC3c4ccccc4C2c2ccccc23)c1C (configuration not stated) | -2 | 7 | 4 | 8 | 71* | 0
CCOc1cccc(NC(=O)c2cccc(F)c2)c1 | 0 | -18 | 5 | 3 | 0 | 0
COc1ccc(CN2CCN(S(=O)(=O)c3ccccc3)CC2)cc1Br | -5 | . | 1 | 3 | 75* | -3
Cc1cccc(C)c1NC(=O)CN(c1ccccn1)S(=O)(=O)c1ccc(F)cc1 | -3 | -4 | 2 | 4 | 0 | 2
O=c1cc(N2CCCCC2)c(-c2ccccc2)nn1Cc1c(Cl)cccc1Cl | . | 9 | 2 | 3 | 27 | 2
O=C(CSc1nnc2ccc(-c3ccc(F)cc3)nn12)N1CCCC1 | -2 | 9 | 1 | 4 | 8 | 2
CCc1ccc(C2=NN(S(C)(=O)=O)C(c3cccs3)C2)cc1 (configuration not stated) | . | -182 | 4 | 8 | 67* | -1
O=C(CSc1nnc2scc(-c3ccccc3)n12)Nc1ccc2c(c1)OCCO2 | . | -17 | 3 | 4 | -7 | 2
O=C(NC1CCCC1)C(c1ccc(F)cc1)N(Cc1ccc(F)cc1)C(=O)CCl (configuration not stated) | 3 | 2 | 2 | 5 | 100* | -1
CN=C1c2cc3cc(OC)ccc3n2CCN1Cc1ccccc1 | . | 36 | 40* | 8 | 23 | 16
COc1ccc(C(=O)N/N=C/c2sc3ccccc3c2O)cc1 | -1 | 51* | 4 | 7 | 77* | 1
N#Cc1nc(-c2cccs2)oc1NCCN1CCOCC1 | . | -4 | 5 | 5 | -1 | -3
COc1ccc(C(=O)C2CCCN(Cc3ccc4nonc4c3)C2)c(OC)c1 (configuration not stated) | -1 | -3 | 3 | 7 | 88* | 1

Screens as filed in PubChem.
